In ChEMBL document CHEMBL5661969, “Preclinical evaluation of a potent novel DNA-dependent protein kinase inhibitor NU7441” (Cancer Res, 2006):

Legend:
[1] = Inhibition of DNA-PK in Chinese hamster DNA-PK proficient V3-YAC cells assessed as potentiation of etoposide-induced cytotoxicity by measuring etoposide LD90 at 0.5 umol/L measured after 16 hrs by crystal violet staining based assay; set-up: species or system Cricetulus griseus; details: dose 0.5 µmol/L, condition cancer
[2] = Inhibition of DNA-PK in Chinese hamster DNA-PK proficient V3-YAC cells assessed as potentiation of ionizing radiation-induced cytotoxicity by measuring radiation LD90 at 0.5 umol/L preincubated for 1 hr followed by gamma-irradiation and measured after 16 hrs by crystal violet staining based assay; set-up: species or system Cricetulus griseus; details: dose 0.5 µmol/L; time 17 hrs; condition cancer
Procedure, shortened: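 Clonogenic assay in V3/V3-YAC cells. Cells were then reseeded in drug-free medium, and crystal violet colonies were counted after 10–14 days. LD90 is the radiation dose killing 90%. DMR90 is LD90 without inhibitor divided by LD90 with inhibitor.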

[3] = Cytotoxicity against Chinese hamster DNA-PK deficient V3 cells assessed as cell survival at 0.5 umol/L measured after 16 hrs by crystal violet staining based assay relative to control; assay type: toxicity, Cricetulus griseus; details: dose 0.5 µmol/L, read-out: Activity
Procedure, shortened: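 Exponentially growing cells exposed 16 h to agent (0.5 or 1.0 μmol/L), with or without etoposide or doxorubicin, at 0.5% DMSO final; controls get DMSO alone. Cells are then trypsinized, reseeded at 100–100,000 per dish in drug-free medium and grown 10–14 days. Colonies stained with crystal violet and counted automatically.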

[4] = Growth inhibition of human LoVo cells measured after 5 days by crystal violet staining based assay; assay type: toxicity, cell-based; details: time 5 day
Procedure, shortened: (§1)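 LoVo and SW620 cells in 96-well plates under 5-day continuous exposure to agent, and growth measured relative to control.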

[5] = Growth inhibition of human SW620 cells at 1 umol/L measured after 5 days by crystal violet staining based assay relative to control; assay type: toxicity, cell-based, SW-620; details: dose 1 µmol/L, time 5 day, read-out: GI; procedure, shortened: as §1
[6] = test system: SW-620; experiment: Induction of DNA damage in human SW620 cells assessed as formation of gammaH2AX phosphorylation foci per cell at 1 umol/L measured after 1 hr by DAPI staining based immunofluorescence microscopic analysis; assay type: toxicity; details: sw-620, 1 h, 1 µM, dose 1 µmol/L
Procedure, shortened: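 SW620 cells on coverslips at 50–70% confluence, preincubated 1 h ± 1 μmol/L agent, then 1 μmol/L etoposide for 1 h, washed three times, and kept ± agent for up to 24 h. Fixation in −20 °C methanol, then anti-γH2AX Ser139 antibody with FITC secondary and DAPI mounting. Foci counted in 30 nuclei from three areas per sample, in triplicate.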

[7] = Tmax in BALB/c mouse at 5 mg/kg, iv by HPLC analysis; assay type: ADME, organism-based; details: in vivo
Procedure, shortened: (§2)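 Female BALB/c mice dosed 5 mg/kg i.v. in 10% DMSO/10% cyclodextrin in saline, or 10 mg/kg i.p. or orally at 1 mg/mL in 40% PEG400/saline. Plasma taken at 5, 10, 15, 30, 60, 90, 120, 180, 240 and 360 min, three mice per time. Acetonitrile precipitation, C18 HPLC with UV detection at 329 nm against a plasma standard curve. Parameters derived from mean concentrations.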

[8] = AUCinfinity in BALB/c mouse at 5 mg/kg, iv by HPLC analysis; assay type: ADME, organism-based; details: in vivo; procedure, shortened: as §2
[9] = Bioavailability in BALB/c mouse at 5 mg/kg, iv by HPLC analysis; assay type: ADME, organism-based; details: in vivo; procedure, shortened: as §2
[10] = Cmax in BALB/c mouse at 10 mg/kg, po by HPLC analysis; assay type: ADME, organism-based; details: in vivo; procedure, shortened: as §2
[11] = Tmax in BALB/c mouse at 10 mg/kg, po by HPLC analysis; assay type: ADME, organism-based; details: in vivo; procedure, shortened: as §2
[12] = Clearance in BALB/c mouse at 10 mg/kg, po by HPLC analysis; assay type: ADME, organism-based; details: in vivo; procedure, shortened: as §2
[13] = Oral bioavailability in BALB/c mouse at 10 mg/kg by HPLC analysis; assay type: ADME, organism-based; details: in vivo; procedure, shortened: as §2
[14] = Cmax in BALB/c mouse at 10 mg/kg, ip by HPLC analysis; assay type: ADME, organism-based; details: in vivo; procedure, shortened: as §2
[15] = Elimination half life in BALB/c mouse at 10 mg/kg, ip by HPLC analysis; assay type: ADME, organism-based; details: in vivo, read-out: beta t1/2; procedure, shortened: as §2
[16] = Ratio of drug level in tumor to plasma of human SW620 cell xenografted athymic nude CD1 mouse at 10 mg/kg, ip measured after 30 mins by HPLC analysis; assay type: ADME, organism-based; details: tumor and plasma
Procedure, shortened: (§3)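 Female CD-1 nu/nu mice bearing s.c. flank SW620 tumours (1×10^7 cells, ~650 mm³ at 10–14 days) given 10 mg/kg i.p. Tissues snap frozen, homogenised 1:3 in PBS. Acetonitrile precipitation, C18 HPLC with acetate pH 5/acetonitrile 75:25 mobile phase, UV 329 nm; tissue levels by method of addition. Tissue/plasma ratio, mean of three mice per time.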

[17] = Ratio of drug level in brain to plasma of human SW620 cell xenografted athymic nude CD1 mouse at 10 mg/kg, ip measured after 15 mins by HPLC analysis; assay type: ADME, organism-based; details: brain and plasma, read-out: BPR; procedure, shortened: as §3
[18] = Ratio of drug level in brain to plasma of human SW620 cell xenografted athymic nude CD1 mouse at 10 mg/kg, ip measured after 90 mins by HPLC analysis; assay type: ADME, organism-based; details: brain and plasma, read-out: BPR; procedure, shortened: as §3
[19] = Ratio of drug level in brain to plasma of human SW620 cell xenografted athymic nude CD1 mouse at 10 mg/kg, ip measured after 240 mins by HPLC analysis; assay type: ADME, organism-based; details: brain and plasma, read-out: BPR; procedure, shortened: as §3
[20] = Ratio of drug level in liver to plasma of human SW620 cell xenografted athymic nude CD1 mouse at 10 mg/kg, ip measured after 30 mins by HPLC analysis; assay type: ADME, organism-based; procedure, shortened: as §3
[21] = Ratio of drug level in liver to plasma of human SW620 cell xenografted athymic nude CD1 mouse at 10 mg/kg, ip measured after 240 mins by HPLC analysis; assay type: ADME, organism-based; procedure, shortened: as §3
[22] = Ratio of drug level in spleen to plasma of human SW620 cell xenografted athymic nude CD1 mouse at 10 mg/kg, ip measured after 90 mins by HPLC analysis; assay type: ADME, organism-based; procedure, shortened: as §3
[23] = Ratio of drug level in spleen to plasma of human SW620 cell xenografted athymic nude CD1 mouse at 10 mg/kg, ip measured after 240 mins by HPLC analysis; assay type: ADME, organism-based; procedure, shortened: as §3
[24] = Toxicity in human SW620 cell xenografted athymic nude CD1 mouse assessed as maximum body weight loss at 10 mg/kg, ip administered 5 times daily for 5 days relative to control; assay type: organism-based, SW-620; details: in vivo, 120 h, time 5 day
Procedure, shortened: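 CD-1 nude mice carry palpable s.c. SW620 xenografts (~5×5 mm, 8-10 days), five per group. Treated i.p. daily for 5 days with saline, agent in 40% PEG 400/saline, etoposide phosphate 11.35 mg/kg (equal to 10 mg/kg etoposide), or both, agent given immediately before etoposide phosphate. Read-outs are median relative tumour volume, time to 4× volume (growth delay) and body weight.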

[25] = target: DNA-dependent protein kinase catalytic subunit (Homo sapiens, UniProt P78527); details: LoVo, dose 1.0 µmol/L, time 17.0 hrs
[26] = test system: SW-620; experiment: Cell cycle arrest in human SW620 cells assessed as increase in G1-phase cell population at 1 umol/L measured after 16 hrs by propidium iodide staining based flow cytometry relative to control; details: sw-620, 16 h, 1 µM

Sequence of DNA-dependent protein kinase catalytic subunit (P78527 whole entry): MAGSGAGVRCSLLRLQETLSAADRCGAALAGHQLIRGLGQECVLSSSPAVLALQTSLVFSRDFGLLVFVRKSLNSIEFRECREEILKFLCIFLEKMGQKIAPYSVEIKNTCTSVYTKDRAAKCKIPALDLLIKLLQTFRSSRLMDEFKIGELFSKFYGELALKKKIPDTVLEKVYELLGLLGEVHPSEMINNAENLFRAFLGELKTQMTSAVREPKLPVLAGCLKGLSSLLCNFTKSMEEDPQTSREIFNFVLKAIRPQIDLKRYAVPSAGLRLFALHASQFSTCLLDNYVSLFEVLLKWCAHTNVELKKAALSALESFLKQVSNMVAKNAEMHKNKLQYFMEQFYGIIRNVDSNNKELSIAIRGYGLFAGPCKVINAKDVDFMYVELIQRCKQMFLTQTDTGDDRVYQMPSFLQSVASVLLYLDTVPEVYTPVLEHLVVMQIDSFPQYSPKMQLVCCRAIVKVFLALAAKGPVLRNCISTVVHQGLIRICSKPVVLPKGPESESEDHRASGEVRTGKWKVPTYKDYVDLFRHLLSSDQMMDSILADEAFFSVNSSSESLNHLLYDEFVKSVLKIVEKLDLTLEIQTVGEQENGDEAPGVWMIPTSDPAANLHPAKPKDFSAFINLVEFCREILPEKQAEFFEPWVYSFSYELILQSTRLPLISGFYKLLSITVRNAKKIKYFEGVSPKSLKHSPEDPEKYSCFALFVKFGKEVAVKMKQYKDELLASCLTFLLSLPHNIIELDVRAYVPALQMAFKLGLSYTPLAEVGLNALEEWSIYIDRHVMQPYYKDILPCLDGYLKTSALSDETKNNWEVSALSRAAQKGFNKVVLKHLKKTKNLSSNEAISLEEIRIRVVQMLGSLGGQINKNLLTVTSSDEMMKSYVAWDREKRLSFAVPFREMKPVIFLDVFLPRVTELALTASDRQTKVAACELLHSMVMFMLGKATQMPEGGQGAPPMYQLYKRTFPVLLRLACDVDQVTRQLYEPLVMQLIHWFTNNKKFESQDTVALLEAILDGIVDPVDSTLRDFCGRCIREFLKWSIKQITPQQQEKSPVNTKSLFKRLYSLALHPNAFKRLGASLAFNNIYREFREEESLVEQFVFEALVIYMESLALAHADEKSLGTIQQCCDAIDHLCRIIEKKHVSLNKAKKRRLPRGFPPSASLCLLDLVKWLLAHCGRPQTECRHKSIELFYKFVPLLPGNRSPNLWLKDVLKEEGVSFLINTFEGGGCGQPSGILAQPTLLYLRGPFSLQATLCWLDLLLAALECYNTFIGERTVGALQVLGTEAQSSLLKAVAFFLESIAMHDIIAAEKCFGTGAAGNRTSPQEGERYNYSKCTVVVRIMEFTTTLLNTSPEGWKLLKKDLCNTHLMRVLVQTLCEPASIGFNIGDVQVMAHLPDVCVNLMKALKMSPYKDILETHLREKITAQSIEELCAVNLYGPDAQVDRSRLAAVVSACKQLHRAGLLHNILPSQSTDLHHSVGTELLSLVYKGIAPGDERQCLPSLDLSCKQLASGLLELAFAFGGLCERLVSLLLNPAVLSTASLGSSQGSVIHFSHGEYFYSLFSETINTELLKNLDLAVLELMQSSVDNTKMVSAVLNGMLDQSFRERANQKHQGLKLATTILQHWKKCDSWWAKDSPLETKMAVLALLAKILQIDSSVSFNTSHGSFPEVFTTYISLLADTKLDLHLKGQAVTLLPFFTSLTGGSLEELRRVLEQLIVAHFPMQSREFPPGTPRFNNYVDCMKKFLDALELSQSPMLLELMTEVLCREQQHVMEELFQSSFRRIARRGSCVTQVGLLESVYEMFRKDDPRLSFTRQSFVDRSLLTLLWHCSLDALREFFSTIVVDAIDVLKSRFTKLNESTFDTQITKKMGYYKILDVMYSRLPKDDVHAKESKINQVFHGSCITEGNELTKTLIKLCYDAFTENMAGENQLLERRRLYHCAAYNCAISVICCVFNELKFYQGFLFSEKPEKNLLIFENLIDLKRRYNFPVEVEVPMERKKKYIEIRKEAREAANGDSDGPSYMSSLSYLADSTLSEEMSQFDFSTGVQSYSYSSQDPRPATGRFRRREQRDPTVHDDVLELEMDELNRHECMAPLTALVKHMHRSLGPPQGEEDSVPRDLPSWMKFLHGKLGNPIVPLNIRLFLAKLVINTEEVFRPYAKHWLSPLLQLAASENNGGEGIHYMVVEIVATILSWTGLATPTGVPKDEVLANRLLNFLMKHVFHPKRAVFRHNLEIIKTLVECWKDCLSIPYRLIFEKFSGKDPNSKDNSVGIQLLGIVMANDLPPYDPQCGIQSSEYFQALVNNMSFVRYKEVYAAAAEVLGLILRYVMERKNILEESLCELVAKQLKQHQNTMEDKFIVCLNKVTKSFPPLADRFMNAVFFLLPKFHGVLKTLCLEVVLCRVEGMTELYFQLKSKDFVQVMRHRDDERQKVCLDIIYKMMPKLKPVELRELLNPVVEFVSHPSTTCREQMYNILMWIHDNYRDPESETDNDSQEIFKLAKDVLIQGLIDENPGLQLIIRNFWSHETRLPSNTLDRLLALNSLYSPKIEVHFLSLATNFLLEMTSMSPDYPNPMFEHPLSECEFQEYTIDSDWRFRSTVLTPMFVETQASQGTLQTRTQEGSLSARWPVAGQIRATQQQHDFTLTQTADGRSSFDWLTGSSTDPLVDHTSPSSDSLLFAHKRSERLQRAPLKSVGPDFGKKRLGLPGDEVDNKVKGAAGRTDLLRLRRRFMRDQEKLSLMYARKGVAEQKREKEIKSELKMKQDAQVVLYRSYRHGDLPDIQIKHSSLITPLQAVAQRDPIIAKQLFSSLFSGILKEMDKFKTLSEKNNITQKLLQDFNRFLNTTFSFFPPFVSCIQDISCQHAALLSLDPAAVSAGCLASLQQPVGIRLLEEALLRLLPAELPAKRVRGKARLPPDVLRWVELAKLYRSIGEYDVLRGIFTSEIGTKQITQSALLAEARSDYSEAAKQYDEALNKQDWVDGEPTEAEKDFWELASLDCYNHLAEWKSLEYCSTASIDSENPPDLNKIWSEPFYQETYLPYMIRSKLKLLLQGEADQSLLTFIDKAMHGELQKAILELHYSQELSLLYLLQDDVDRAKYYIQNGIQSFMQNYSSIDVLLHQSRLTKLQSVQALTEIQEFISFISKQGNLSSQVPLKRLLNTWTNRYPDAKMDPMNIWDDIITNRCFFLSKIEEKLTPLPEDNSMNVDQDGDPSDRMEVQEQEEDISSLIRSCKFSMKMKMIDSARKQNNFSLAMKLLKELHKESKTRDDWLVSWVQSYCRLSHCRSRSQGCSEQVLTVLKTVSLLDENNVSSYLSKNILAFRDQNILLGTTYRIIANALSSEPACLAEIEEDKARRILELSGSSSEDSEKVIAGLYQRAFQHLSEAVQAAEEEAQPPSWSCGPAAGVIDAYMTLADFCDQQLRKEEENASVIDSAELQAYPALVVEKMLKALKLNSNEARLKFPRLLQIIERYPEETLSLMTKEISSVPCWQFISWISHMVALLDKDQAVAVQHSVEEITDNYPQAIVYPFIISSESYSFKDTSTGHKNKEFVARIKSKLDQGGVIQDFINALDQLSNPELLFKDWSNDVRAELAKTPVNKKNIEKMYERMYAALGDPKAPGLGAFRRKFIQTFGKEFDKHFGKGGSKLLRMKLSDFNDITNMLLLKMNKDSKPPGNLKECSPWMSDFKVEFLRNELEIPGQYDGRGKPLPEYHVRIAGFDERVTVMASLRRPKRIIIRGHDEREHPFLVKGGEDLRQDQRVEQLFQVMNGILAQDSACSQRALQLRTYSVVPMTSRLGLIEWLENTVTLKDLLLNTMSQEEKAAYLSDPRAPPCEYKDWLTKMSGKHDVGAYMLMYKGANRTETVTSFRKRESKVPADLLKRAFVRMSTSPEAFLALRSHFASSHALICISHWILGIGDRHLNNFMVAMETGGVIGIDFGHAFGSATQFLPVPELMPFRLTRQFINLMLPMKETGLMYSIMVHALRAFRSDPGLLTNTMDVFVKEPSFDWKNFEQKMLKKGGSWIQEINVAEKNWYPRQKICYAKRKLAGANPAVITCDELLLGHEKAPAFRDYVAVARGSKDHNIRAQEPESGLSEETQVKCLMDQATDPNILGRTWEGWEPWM

O=c1cc(N2CCOCC2)oc2c(-c3cccc4c3sc3ccccc34)cccc12
LD90 [1]: 0.8 µmol/L | LD90 [2]: 2.8 Gy | viability at 16 h, 0.5 µM [3]: 94% | GI50 at 120 h [4]: 520 nM | inhibition at 120 h, 1 µM [5]: 8% | Activity [6]: 0.13 | Tmax [7]: 5 min | AUC(0-inf) [8]: 1300 ng·h/mL | F [9]: 100% | Cmax [10]: 500 ng/mL | Tmax [11]: 30 min | CL/F [12]: 140 mL/min/kg | bioavailability [13]: 33% | Cmax [14]: 2400 ng/mL | half-life [15]: 53 min | Kp at 0.5 h [16]: 1.4 | Kp at 0.25 h [17]: 1.1 | Kp at 1.5 h [18]: 3 | Kp at 4 h [19]: 6.2 | Kp at 0.5 h [20]: 11 | Kp at 4 h [21]: 5 | Kp at 1.5 h [22]: 8.7 | Kp at 4 h [23]: 19 | Activity [24]: 12% | LD90 [25]: 1 Gy | Activity [26]: 15%
